Test results published in ChEMBL document CHEMBL3745639, “Structure-activity relationships for lipoprotein lipase agonists that lower plasma triglycerides in vivo” (Eur J Med Chem, 2015).
≈ marks a conversion by molar mass, not a printed value. Calls of active or inactive are those of the source. Unless noted, the rule behind the calls is not given here.

Assays:
[1] = target: T1, Lipoprotein lipase (Bos taurus) (UniProt P11151); assay: Induction of bovine LPL stabilization using intralipid as substrate at 25 uM preincubated for 10 mins with human recombinant ANGPTL4 followed by substrate addition measured after 45 mins relative to control
T1 sequence (whole entry): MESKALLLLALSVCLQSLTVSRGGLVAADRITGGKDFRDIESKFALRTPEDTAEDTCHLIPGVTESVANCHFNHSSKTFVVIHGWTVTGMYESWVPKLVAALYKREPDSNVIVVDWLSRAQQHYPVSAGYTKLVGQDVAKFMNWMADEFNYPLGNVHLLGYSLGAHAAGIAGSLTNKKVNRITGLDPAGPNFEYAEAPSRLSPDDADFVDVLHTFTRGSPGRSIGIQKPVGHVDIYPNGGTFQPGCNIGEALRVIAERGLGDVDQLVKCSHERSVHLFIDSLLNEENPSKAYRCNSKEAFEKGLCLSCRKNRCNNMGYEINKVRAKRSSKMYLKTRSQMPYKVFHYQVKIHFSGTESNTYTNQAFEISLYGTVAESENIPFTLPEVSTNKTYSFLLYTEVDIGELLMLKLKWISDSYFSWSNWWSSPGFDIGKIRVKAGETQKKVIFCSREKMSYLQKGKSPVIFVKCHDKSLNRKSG
Procedure, shortened: (§1)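 Compound in DMSO in buffer (50 mM potassium phosphate pH 7.4, 0.15 M NaCl, 0.01% Triton X-100), with human ANGPTL4 N-terminal fragment (aa 26-184, 75 nM final) and bovine LPL (15 nM final). Preincubated 10 min at 25 °C with shaking. Stopped after 45 min with 2.5% Triton X-100, and NEFA measured enzymatically. Activity normalised between DMSO+LPL+ANGPTL4 (0%) and DMSO+LPL (100%).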

Mus musculus = assay: Hypolipidemic activity in C57B16/J mouse assessed as reduction in plasma triglyceride level at 10 mg/kg, ip qd administered for 4 days followed by olive oil injection through oral gavage one hour post last dose measured at 180 mins; type: functional, organism-based
Procedure, shortened: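 Female C57B16/J mice, 8-9 weeks, about 18 g, n = 8/group. Given 10 mg/kg i.p. once daily for 4 days, 0.5 ml in PBS pH 7.4 with 3% DMSO and 0.2% Triton X-100. Fasted 8 h before the last dose, then 0.2 ml oral olive oil gavage 1 h after it. Tail-vein EDTA plasma taken at baseline and every 60 min to 180 min. TG measured enzymatically, reported as mean ± SD.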

[2] = target: T1, Lipoprotein lipase (Bos taurus); assay: Induction of bovine LPL stabilization using intralipid as substrate at 6.25 uM preincubated for 10 mins with human recombinant ANGPTL4 followed by substrate addition measured after 45 mins relative to control; procedure, shortened: as §1
[3] = target: T1, Lipoprotein lipase (Bos taurus); assay: Induction of bovine LPL stabilization using intralipid as substrate at 12.5 uM preincubated for 10 mins with human recombinant ANGPTL4 followed by substrate addition measured after 45 mins relative to control; procedure, shortened: as §1
[4] = target: T1, Lipoprotein lipase (Bos taurus); assay: Induction of bovine LPL stabilization using intralipid as substrate at 3.12 uM preincubated for 10 mins with human recombinant ANGPTL4 followed by substrate addition measured after 45 mins relative to control; procedure, shortened: as §1
[5] = Apparent permeability across basolateral to apical side in human Caco2 cells at 10 uM after 15 to 60 mins; type: ADME, cell-based; details: Caco-2
[6] = Intrinsic clearance in human hepatocytes assessed per 10^6 cells at 1 uM after 10 to 60 mins by LC-MS/MS analysis in presence of NADPH; type: ADME, cell-based, Hepatocyte; details: read-out: CLH
Procedure, shortened: (§2)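 Freshly isolated human hepatocytes (0.5 x 10⁶ cells/ml) in Williams medium E with compound at 1 μM. Reaction started by adding cells. Sampled at 0, 10, 30 and 60 min in duplicate, quenched with acetonitrile containing warfarin, then LC-MS/MS.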

[7] = Apparent permeability across apical to basolateral side in human Caco2 cells at 10 uM after 15 to 60 mins; type: ADME, cell-based; details: Caco-2
Procedure, shortened: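 Caco-2 monolayers washed with pre-warmed HBSS, then donor solution applied. Transport run with apical pH 6.5 and basolateral pH 7.4. Monolayer integrity checked by TEER and by mannitol permeability. Papp derived from transport rates.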

[8] = Kinetic aqueous solubility of the compound in PBS at pH 1.2 after 2 hrs by LC-Ms analysis; type: physicochemical; details: read-out: Kinetic_solubility
Procedure, shortened: (§3)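 Kinetic solubility from a 10 mM DMSO stock diluted 1:100 (1% DMSO, maximum detectable 0.1 mM) into PBS pH 7.4 or HCl-adjusted PBS at about pH 1.2. Incubated at 37 °C for 2 h in sealed glass vials, centrifuged at 10000 x g, 37 °C, 20 min, then LC-MS/MS.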

[9] = Stability of the compound in human plasma after 4 hrs at 37 degC by mass spectrometric analysis; type: ADME, cell-free; details: read-out: Stability
Procedure, shortened: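 Plasma test solution (pooled human plasma, typically 10 μM compound) held at 37 °C for 4 h, matching the dialysis time. A reference sample was frozen immediately. Proteins precipitated with methanol containing warfarin, then LC-MS/MS. Stability expressed on a relative basis.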

[10] = Half life in human liver microsomes at 1 uM; type: ADME
Procedure, shortened: (§4)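 Pooled liver microsomes (0.5 mg/ml) with compound at 1 μM in 0.1 M phosphate buffer pH 7.4. Reaction started with NADPH 1 mM. Sampled at 0, 5, 15 and 40 min in duplicate, quenched with acetonitrile containing warfarin, then LC-MS/MS.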

[11] = Half life in human hepatocytes at 1 uM; type: ADME, cell-based, Hepatocyte; procedure, shortened: as §2
[12] = Fraction unbound in human plasma at 10 uM after 4 hrs by rapid equilibrium dialysis method; type: ADME, cell-free
Procedure, shortened: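 Rapid equilibrium dialysis of pooled human plasma from two male and two female non-smoking donors. Compound typically 10 μM final, dialysed against isotonic phosphate buffer pH 7.4 at 37 °C for 4 h with rapid rotation. Proteins precipitated with methanol containing warfarin internal standard, then both compartments analysed by LC-MS/MS.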

[13] = Efflux ratio of apparent permeability from basolateral to apical over apical to basolateral side in human Caco2 cells at 10 uM after 15 to 60 mins; type: ADME, cell-based; details: Caco-2
[14] = Intrinsic clearance in human liver microsomes at 1 uM after 5 to 40 mins by LC-MS/MS analysis in presence of NADPH; type: ADME; details: read-out: CLH; procedure, shortened: as §4
[15] = Kinetic aqueous solubility of the compound in PBS at pH 7.4 after 2 hrs by LC-MS/MS analysis; type: physicochemical; details: read-out: Kinetic_solubility; procedure, shortened: as §3
[16] = Half life in human plasma after 24 hrs; type: ADME, cell-free
Lipoprotein lipase = target: T2, Lipoprotein lipase (Bos taurus, UniProt P11151); assay: Induction of bovine LPL stabilization using intralipid as substrate preincubated for 10 mins with human recombinant ANGPTL4 followed by substrate addition measured after 45 mins relative to control; procedure, shortened: as §1
T2 sequence (P11151 whole entry): T1 sequence (whole entry)

Plasma = assay: Drug level in human plasma treated with 1,3-Dioxo-2-(4-(piperidin-1-yl)-3-(p-tolylcarbamoyl)phenyl)isoindoline-5-carboxylic acid at 10 uM after 24 hrs by LC-MS/MS analysis; type: ADME, cell-free

Activity [1]	Activity [2]	Activity [3]	Activity [4]	SMILES	further results
24.5%	101%	85.5%	35%	Cc1ccc(NC(=O)c2cc(-c3cc4cc(C(=O)O)ccc4[nH]3)ccc2N2CCCCC2)cc1	Activity (Mus musculus): Active
67.9%	49.8%	76%	inactive	Cc1ccc(NC(=O)c2cc(-c3cc4cc(C(=O)O)ccc4o3)ccc2N2CCCCC2)cc1	Papp B→A at 10 µM [5]: 18 nm/s; Activity (Mus musculus): Active; hepatocyte CLint at 1 µM [6]: 35 µL/min/1e6 cells; Papp A→B at 10 µM [7]: 12 nm/s; solubility kinetic at 2 h [8]: 7 µM (≈ 3.18 µg/mL); remaining at 4 h [9]: 93%; half-life at 1 µM [10]: > 1.33 h; half-life at 1 µM [11]: 0.667 h; Fu [12]: < 0.01%; efflux ratio at 10 µM [13]: 1.5; microsomal CLint at 1 µM [14]: < 17 µL/min/mg; solubility kinetic at 2 h [15]: < 2 µM
93.8%	inactive	90%	inactive	Cc1ccc(NC(=O)c2cc(N3C(=O)c4ccc(C(=O)O)cc4C3=O)ccc2N2CCCCC2)cc1	Papp B→A at 10 µM [5]: 310 nm/s; Activity (Mus musculus): inactive; Papp A→B at 10 µM [7]: 120 nm/s; half-life [16]: 1.5 h; remaining at 4 h [9]: 2%; efflux ratio at 10 µM [13]: 2.7; EC50 (Lipoprotein lipase): 6.6 µM; solubility kinetic at 2 h [15]: 80 µM (≈ 38.7 µg/mL)
89.7%	11.2%	90.6%	inactive	Cc1ccc(NC(=O)c2cc(-n3cc4cc(C(=O)O)ccc4n3)ccc2N2CCCCC2)cc1	Activity (Mus musculus): Active; EC50 (Lipoprotein lipase): 5 µM
49%	inactive	inactive	inactive	Cc1ccc(NC(=O)c2cc(-c3nc4ccc(C(=O)O)cc4[nH]3)ccc2N2CCCCC2)cc1	Activity (Mus musculus): Active
inactive	inactive	inactive	inactive	Cc1ccc(NC(=O)c2cc(N3C(=O)c4ccc(C(=O)O)cc4C3=O)ccc2Cl)cc1	
52.2%	44.3%	63.9%	inactive	CCc1cccc(NC(=O)c2cc(N3C(=O)c4ccc(C(=O)O)cc4C3=O)ccc2Nc2ccccc2)c1	
60%	37.6%	60.3%	inactive	CCc1ccc(NC(=O)c2cc(N3C(=O)c4ccc(C(=O)O)cc4C3=O)ccc2Nc2ccccc2)cc1	
inactive	inactive	inactive	inactive	COCCNc1ccc(N2C(=O)c3ccc(C(=O)O)cc3C2=O)cc1C(=O)Nc1ccc(C)cc1	
inactive	inactive	inactive	inactive	Cc1ccc(NC(=O)c2cc(N)ccc2N2CCCCC2)cc1	Drug metabolism (Plasma): metabolite_detected
65.8%	19.4%	42.2%	inactive	Cc1ccc(NC(=O)c2cc(N3C(=O)c4ccc(C(=O)O)cc4C3=O)ccc2N2CCCCC2)cc1C(F)(F)F	
24.6%	5%	7%	inactive	Cc1ccc(NC(=O)c2cc(Nc3ccc(C)cc3)cc(N3C(=O)c4ccc(C(=O)O)cc4C3=O)c2)cc1	
81.6%	inactive	54.6%	inactive	O=C(O)c1ccc2c(c1)C(=O)N(c1ccc(N3CCCCC3)c(C(=O)Nc3ccc(C(F)(F)F)cc3)c1)C2=O	
30.6%	inactive	inactive	inactive	Cc1ccc(NC(=O)c2cc(NC(=O)c3ccc(C(=O)O)cc3C(=O)O)ccc2N2CCCCC2)cc1	Drug metabolism (Plasma): metabolite_detected
inactive	inactive	inactive	inactive	Cc1ccc(NC(=O)c2cc(Cl)cc(N3C(=O)c4ccc(C(=O)O)cc4C3=O)c2)cc1	
11.4%	inactive	inactive	inactive	Cc1ccc(NC(=O)c2cc(N3C(=O)c4ccc(N)cc4C3=O)ccc2N2CCCCC2)cc1	
56.6%	inactive	38.6%	inactive	Cc1cccc(NC(=O)c2cc(N3C(=O)c4ccc(C(=O)O)cc4C3=O)ccc2N2CCCCC2)c1	
38.8%	inactive	inactive	inactive	Cc1ccc(NC(=O)c2cc(NC(=O)c3cc(C(=O)O)ccc3C(=O)O)ccc2N2CCCCC2)cc1	Drug metabolism (Plasma): metabolite_detected
52.5%	44.1%	59.1%	inactive	CC(C)c1ccc(NC(=O)c2cc(N3C(=O)c4ccc(C(=O)O)cc4C3=O)ccc2Nc2ccccc2)cc1	
